{"source": "ChEMBL document CHEMBL2346555", "about": "“Efficacious cyclic N-acyl O-amino phenol duocarmycin prodrugs” (J Med Chem, 2013)", "key": {"[1]": {"system": "L1210", "experiment": "Cytotoxicity against mouse L1210 cells assessed as growth inhibition after 72 hrs by phosphatase assay", "format": "functional, cell-based", "settings": "Mus musculus, L1210, 72 h", "outline": "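L1210 mouse leukemia cells were seeded at 30,000 cells/mL in DMEM with 10% FBS and grown 24 h at 37 °C, 5% CO2. DMSO dilutions were then added at six concentrations between 0–100 or 0–1000 nM, in duplicate, for 72 h. Read-out: phosphatase substrate in 0.1 M NaOAc pH 5.5 with 0.1% Triton X-100, 5 min at 37 °C, stopped with NaOH, A405. IC50 is the average of ≥4 determinations.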"}, "[2]": {"experiment": "Stability of the compound in DMF/H2O at 23 degC after 5 days in presence of NaHCO3", "format": "physicochemical", "settings": "120 h"}, "[3]": {"experiment": "Stability of the compound in MeOH at 23 degC after 5 days in presence of NaHCO3", "format": "physicochemical", "settings": "120 h"}, "[4]": {"experiment": "Half life of the compound in HCl/EtOAc at 23 degC", "format": "physicochemical"}, "[5]": {"experiment": "Stability of the compound in THF at 23 degC after 5 days in presence of NaHCO3", "format": "physicochemical", "settings": "120 h"}, "[6]": {"experiment": "Drug degradation in MeOH at 254 nM after 48 hrs by LC-MS analysis in presence of NaHCO3 and BnSH", "format": "physicochemical", "settings": "MeOH with NaHCO3 and BnSH; read-out: Drug degradation"}, "[7]": {"experiment": "Drug degradation in THF at 254 nM after 2 hrs by LC-MS analysis in presence of NaHCO3 and BnNH2", "format": "physicochemical", "settings": "THF with NaHCO3 and BnNH2; read-out: Drug degradation"}, "[8]": {"experiment": "Drug degradation in MeOH at 254 nM after 2 hrs by LC-MS analysis in presence of NaHCO3 and BnSH", "format": "physicochemical", "settings": "MeOH with NaHCO3 and BnSH; read-out: Drug degradation"}, "[9]": {"experiment": "Drug degradation in THF at 254 nM after 24 hrs by LC-MS analysis in presence of NaHCO3 and BnNH2", "format": "physicochemical", "settings": "THF with NaHCO3 and BnNH2; read-out: Drug degradation"}, "[10]": {"experiment": "Drug degradation in MeOH at 254 nM after 24 hrs by LC-MS analysis in presence of NaHCO3 and BnSH", "format": "physicochemical", "settings": "MeOH with NaHCO3 and BnSH; read-out: Drug degradation"}, "[11]": {"experiment": "Drug degradation in THF at 254 nM after 24 hrs by LC-MS analysis in presence of NaHCO3 and BnSH", "format": "physicochemical", "settings": "THF with NaHCO3 and BnSH; read-out: Drug degradation"}, "[12]": {"experiment": "Stability of the compound in MeOH at 254 nM after 2 hrs by LC-MS analysis in presence of NaHCO3 and BnNH2", "format": "physicochemical", "settings": "0.254 µM"}, "[13]": {"experiment": "Drug degradation in THF at 254 nM after 2 hrs by LC-MS analysis in presence of NaHCO3 and BnSH", "format": "physicochemical", "settings": "THF with NaHCO3 and BnSH; read-out: Drug degradation"}, "[14]": {"experiment": "Drug degradation in MeOH at 254 nM after 24 hrs by LC-MS analysis in presence of NaHCO3 and BnNH2", "format": "physicochemical", "settings": "MeOH with NaHCO3 and BnNH2; read-out: Drug degradation"}, "[15]": {"experiment": "Stability of the compound in THF at 254 nM under non basic condition in presence of BnSH", "format": "physicochemical", "settings": "0.254 µM"}, "[16]": {"experiment": "Half life of the compound in MeOH at 23 degC in presence of NaHCO3", "format": "physicochemical", "settings": "MeOH with NaHCO3"}, "[17]": {"experiment": "Stability of the compound in THF at 254 nM under non basic condition in presence of BnNH2", "format": "physicochemical", "settings": "0.254 µM"}, "[18]": {"experiment": "Drug degradation in MeOH at 254 nM after 48 hrs by LC-MS analysis in presence of NaHCO3 and BnNH2", "format": "physicochemical", "settings": "MeOH with NaHCO3 and BnNH2; read-out: Drug degradation"}, "[19]": {"experiment": "Drug degradation in THF at 254 nM after 72 hrs by LC-MS analysis in presence of NaHCO3 and BnSH", "format": "physicochemical", "settings": "THF with NaHCO3 and BnSH; read-out: Drug degradation"}, "[20]": {"experiment": "Drug degradation in THF at 254 nM after 48 hrs by LC-MS analysis in presence of NaHCO3 and BnSH", "format": "physicochemical", "settings": "THF with NaHCO3 and BnSH; read-out: Drug degradation"}, "[21]": {"experiment": "Drug degradation in THF at 254 nM after 72 hrs by LC-MS analysis in presence of NaHCO3 and BnNH2", "format": "physicochemical", "settings": "THF with NaHCO3 and BnNH2; read-out: Drug degradation"}, "[22]": {"experiment": "Drug degradation in THF at 254 nM after 48 hrs by LC-MS analysis in presence of NaHCO3 and BnNH2", "format": "physicochemical", "settings": "THF with NaHCO3 and BnNH2; read-out: Drug degradation"}, "[23]": {"experiment": "Drug degradation in MeOH at 254 nM after 72 hrs by LC-MS analysis in presence of NaHCO3 and BnNH2", "format": "physicochemical", "settings": "MeOH with NaHCO3 and BnNH2; read-out: Drug degradation"}, "[24]": {"experiment": "Drug degradation in MeOH at 254 nM after 72 hrs by LC-MS analysis in presence of NaHCO3 and BnSH", "format": "physicochemical", "settings": "MeOH with NaHCO3 and BnSH; read-out: Drug degradation"}}, "data": [{"smiles": "CN1Oc2cc3c(c4cccc(c24)C1=O)[C@H](CCl)CN3C(=O)OC(C)(C)C", "values": [{"measurement": "IC50", "setting": "[1]", "value": 850, "unit": "nM"}, {"measurement": "Stability", "setting": "[2]", "value": "Stable"}, {"measurement": "Stability", "setting": "[3]", "value": "Stable"}, {"measurement": "half-life", "setting": "[4]", "value": 24, "unit": "h"}, {"measurement": "Stability", "setting": "[5]", "value": "Stable"}]}, {"smiles": "CC(C)(C)OC(=O)N1C[C@@H](CCl)c2c1cc1c3c(cccc23)C(=O)NO1", "values": [{"measurement": "degraded at 48 h, 0.254 µM", "setting": "[6]", "value": 75, "unit": "%"}, {"measurement": "degraded at 2 h", "setting": "[7]", "value": 2, "unit": "%"}, {"measurement": "degraded at 2 h, 0.254 µM", "setting": "[8]", "value": 33, "unit": "%"}, {"measurement": "degraded at 24 h, 0.254 µM", "setting": "[9]", "value": 3, "unit": "%"}, {"measurement": "IC50", "setting": "[1]", "value": 650, "unit": "nM"}, {"measurement": "degraded at 24 h, 0.254 µM", "setting": "[10]", "value": 58, "unit": "%"}, {"measurement": "degraded at 24 h, 0.254 µM", "setting": "[11]", "value": 33, "unit": "%"}, {"measurement": "Stability", "setting": "[12]", "value": "Stable"}, {"measurement": "degraded at 2 h, 0.254 µM", "setting": "[13]", "value": 28, "unit": "%"}, {"measurement": "degraded at 24 h, 0.254 µM", "setting": "[14]", "value": 9, "unit": "%"}, {"measurement": "Stability", "setting": "[15]", "value": "Stable"}, {"measurement": "half-life", "setting": "[16]", "value": 70, "unit": "h"}, {"measurement": "half-life", "setting": "[4]", "value": 2, "unit": "h"}, {"measurement": "Stability", "setting": "[17]", "value": "Stable"}, {"measurement": "degraded at 48 h, 0.254 µM", "setting": "[18]", "value": 15, "unit": "%"}, {"measurement": "degraded at 72 h, 0.254 µM", "setting": "[19]", "value": 46, "unit": "%"}, {"measurement": "degraded at 48 h, 0.254 µM", "setting": "[20]", "value": 39, "unit": "%"}, {"measurement": "degraded at 72 h, 0.254 µM", "setting": "[21]", "value": 3, "unit": "%"}, {"measurement": "degraded at 48 h, 0.254 µM", "setting": "[22]", "value": 4, "unit": "%"}, {"measurement": "degraded at 72 h, 0.254 µM", "setting": "[23]", "value": 16, "unit": "%"}, {"measurement": "degraded at 72 h, 0.254 µM", "setting": "[24]", "value": 83, "unit": "%"}]}]}
